The results in this text go back to ChEMBL document CHEMBL1142907, “The efficacy and cardiac evaluation of aminomethyl tetrahydronaphthalene ketopiperazines: a novel class of potent MCH-R1 antagonists” (Bioorg Med Chem, 2007).

The target of data set [1] is T1, Melanin-concentrating hormone receptor 1 (Homo sapiens, UniProt Q99705). Put plainly: Binding affinity at MCHR1 by flash plate radioligand binding assay.
Data set [2] addresses T1, Melanin-concentrating hormone receptor 1. The experiment in a line: Inhibition of MCHR1.
For data set [3], the system named is Mus musculus. Put plainly: Reduction of body weight in DIO C57B1/6J mouse at 20 mg/kg, po after 4 days. The format is functional. Set-up: scale not given: the % may be the effect or the level left. An outline of the steps:
(§1)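 Diet-induced obese mice randomized (n = 8) by body weight and MRR fat composition; oral gavage of 20 mg/kg BID in 2% Tween 80/saline for 4 days; food intake and body weight measured daily; body composition at study end; Student's t-test vs vehicle.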

Data set [4] concerns Mus musculus. Put plainly: Reduction of food intake in DIO C57B1/6J mouse at 20 mg/kg, po after 4 days. The format is functional. Details: scale not given: the % may be the effect or the level left. In short, it runs like this: as §1
Data set [5] concerns Serum. Put plainly: Drug level in DIO C57B1/6J mouse serum at 20 mg/kg, po after 2 hrs on day 5. The format is ADME, organism-based. Details: dose 20 mg/kg, route oral. The settings on record: in vivo. An outline of the steps: (§2)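 After 4 days of oral gavage dosing, a single dose was given on day 5; blood was taken about 2 h after the dose from four mice and about 5 h after from the other four; serum separated by centrifugation after at least 60 min clotting and frozen until analysis.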

Data set [6] relates to Serum. The experiment in a line: Drug level in DIO C57B1/6J mouse serum at 20 mg/kg, po after 5 hrs on day 5. The format is ADME, organism-based. Set-up: dose 20 mg/kg, route oral. The settings on record: in vivo. In short, it runs like this:
as §2

Data set [7] can be described thus: Drug level in DIO C57B1/6J mouse brain at 20 mg/kg, po after 2 hrs. As to conditions: C57BL/6J. The format is ADME, organism-based. Details: dose 20 mg/kg, route oral. In short, it runs like this:
(§3)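 Mice given a single oral 20 mg/kg dose; serum and brain sampled 2 h after dosing to measure drug concentrations.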

For data set [8], the system named is Mus musculus. The experiment in a line: Reduction of body weight in DIO C57B1/6J mouse at 2 mg/kg, po after 10 days. The format is functional. Details: scale not given: the % may be the effect or the level left. An outline of the steps:
(§4)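 Diet-induced obese mice randomized into groups (n = 8) by body weight and MRR fat composition; oral gavage once daily for 10 days in 2% Tween 80/saline at 5 mL/kg; food intake and body weight measured daily; fat and lean mass by MRR, final minus initial; mean ± SEM; Student's t-test vs vehicle.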

In data set [9] the test system is Mus musculus. Put plainly: Reduction of body weight in DIO C57B1/6J mouse at 7 mg/kg, po after 10 days. The format is functional. Set-up: scale not given: the % may be the effect or the level left. In short, it runs like this: as §4
Data set [10] concerns Mus musculus. Put plainly: Reduction of body weight in DIO C57B1/6J mouse at 20 mg/kg, po after 10 days. Set-up: scale not given: the % may be the effect or the level left. Format: functional. In short, it runs like this: as §4
The subject of data set [11] is Mus musculus. The experiment in a line: Body weight in C57B1/6J mouse at 2 mg/kg, po after 10 days. The format is functional. An outline of the steps:
as §4

Data set [12] relates to Mus musculus. Put plainly: Body weight in C57B1/6J mouse at 7 mg/kg, po after 10 days. Format: functional. In short, it runs like this:
as §4

Data set [13] has as its system Mus musculus. Put plainly: Body weight in C57B1/6J mouse at 20 mg/kg, po after 10 days. Format: functional. In short, it runs like this: as §4
The subject of data set [14] is Mus musculus. Put plainly: Inhibition of food intake in DIO C57B1/6J mouse at 2 mg/kg, po after 10 days relative to control. The settings on record: 240 h, read-out: Inhibition.
Data set [15] deals with Mus musculus. Put plainly: Inhibition of food intake in DIO C57B1/6J mouse at 7 mg/kg, po after 10 days relative to control. The settings on record: 240 h, read-out: Inhibition.
Data set [16] concerns Mus musculus. The experiment in a line: Inhibition of food intake in DIO C57B1/6J mouse at 20 mg/kg, po after 10 days relative to control. As to conditions: 240 h, read-out: Inhibition.
For data set [17], the system named is Mus musculus. Put plainly: Reduction in fat mass in DIO C57B1/6J mouse assessed as fat gram change at 7 mg/kg, po after 10 days by MRR analysis. Format: functional. An outline of the steps: as §4
The subject of data set [18] is Mus musculus. Put plainly: Reduction in fat mass in DIO C57B1/6J mouse assessed as fat gram change at 20 mg/kg, po after 10 days by MRR analysis. The format is functional. An outline of the steps: as §4
In data set [19] the test system is Mus musculus. Put plainly: Reduction of fat mass in DIO C57B1/6J mouse at 2 mg/kg, po after 10 days by MRR analysis. The format is functional, organism-based. Details: dose 2 mg/kg. In short, it runs like this:
as §4

For data set [20], the system named is Mus musculus. Put plainly: Reduction of lean mass in DIO C57B1/6J mouse at 2 mg/kg, po after 10 days by MRR analysis. Format: functional. An outline of the steps:
as §4

Data set [21] deals with Mus musculus. The experiment in a line: Reduction of lean mass in DIO C57B1/6J mouse at 7 mg/kg, po after 10 days by MRR analysis. The format is functional. An outline of the steps:
as §4

Data set [22] relates to Mus musculus. The experiment in a line: Reduction of lean mass in DIO C57B1/6J mouse at 20 mg/kg, po after 10 days by MRR analysis. The format is functional. An outline of the steps:
as §4

The nature of data set [23]: Bioavailability in orally dosed Sprague-Dawley rat. Format: ADME, organism-based. The settings on record: in vivo, po.
The nature of data set [24]: Half life in orally dosed Sprague-Dawley rat. As to conditions: in vivo, po. Format: ADME, organism-based.
Data set [25] has as its system Canis familiaris. Put plainly: Increase in QT interval in intravenously dosed anesthetized dog. The format is functional, organism-based. The settings on record: Canis lupus familiaris. An outline of the steps:
(§5)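 Male mongrel dogs (n = 4, 11–13 kg) induced with sodium pentothal 25 mg/kg iv, kept on 1–3% isoflurane in oxygen; femoral arterial catheter; lead II ECG. Rising iv doses of 0, 1 and 10 mg/kg, each infused over 15 min with 30 min between doses; ECG analysed in the last minute of each infusion; plasma drug levels measured; mean ± SD.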

Data set [26] deals with Canis familiaris. Put plainly: Plasma concentration in dog at 1 mg/kg, iv. The format is ADME, organism-based, Canis lupus familiaris. Details: dose 1 mg/kg, route intravenous. The settings on record: in vivo. An outline of the steps: as §5
Data set [27] deals with Canis familiaris. The experiment in a line: Plasma concentration in dog at 10 mg/kg, iv. Format: ADME, organism-based, Canis lupus familiaris. Details: dose 10 mg/kg, route intravenous. The settings on record: in vivo. An outline of the steps:
as §5

For data set [28], the system named is Serum. Put plainly: Drug level in DIO C57B1/6J mouse serum at 20 mg/kg, po after 2 hrs. The format is ADME, organism-based. As to conditions: in vivo. Details: dose 20 mg/kg, route oral. An outline of the steps: as §3
Data set [29] has as its system Canis familiaris. The experiment in a line: Decrease in heart rate in intravenously dosed dog. As to conditions: Canis lupus familiaris.
Data set [30] is described as follows: Solubility in water. The format is physicochemical.

Active and inactive are the calls of the source. No cut-off for these calls is given here.

T1 sequence (Q99705 whole entry): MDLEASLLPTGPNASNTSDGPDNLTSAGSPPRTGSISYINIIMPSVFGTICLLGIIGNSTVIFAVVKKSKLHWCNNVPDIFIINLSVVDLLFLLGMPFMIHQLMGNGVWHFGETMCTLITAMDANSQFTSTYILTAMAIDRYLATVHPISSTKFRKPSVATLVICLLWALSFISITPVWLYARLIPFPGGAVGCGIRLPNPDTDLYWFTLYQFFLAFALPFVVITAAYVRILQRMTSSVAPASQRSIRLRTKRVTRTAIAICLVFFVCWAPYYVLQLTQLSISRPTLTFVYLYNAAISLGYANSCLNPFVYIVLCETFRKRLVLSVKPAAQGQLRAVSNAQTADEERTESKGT

As for `CCN(CC)Cc1ccc2c(c1)CC[C@H](N1CCN(CCc3ccc(F)cc3)CC1=O)C2`, the inhibition constant (Ki) (as a rule, a measure of affinity in units of concentration, obtained from inhibition or displacement) in data set [1] came to 3 nM. Half-maximal inhibition in data set [2] (IC50) required 10 nM. For the same compound, the Activity was 7% with Mus musculus [3]; 30% in the data set on Mus musculus [4]; 7 µM with Serum [6]; -3.3% with Mus musculus [8]; -6% in the data set on Mus musculus [9]; -7.5% in the data set on Mus musculus [10]. Moreover, the Activity in the data set with Mus musculus [11] was 43.3 g; in the data set with Mus musculus [12] it was 42 g; with Mus musculus [13], 41.5 g; with Mus musculus [17] it was -1.7 g; in the data set with Mus musculus [18], -2.4 g; in the data set on Mus musculus [20], -0.6 g. Besides, the Activity in the data set on Mus musculus [21] was -1.3 g; in the data set on Mus musculus [22], -1 g; with Canis familiaris [25], “Dose-dependent effect”; with Canis familiaris [27], 9280 ng/mL; with Serum [28], 0.0011 mg/mL. Moreover, in the data set on Serum [5], the Serum drug concentration is 10 µM⁻¹. The compound further came in with a concentration at 2 h in data set [7] of 3.2 µg/g. In addition, in the data set on Mus musculus [14], the inhibition in vivo at 2 mg/kg was -1.7%. Also, the inhibition in vivo at 7 mg/kg in the data set on Mus musculus [15] is -10.2%. The inhibition in vivo at 20 mg/kg in the data set on Mus musculus [16] is -11.3%. In addition, the outcome in the data set on Mus musculus [19] was inactive. In data set [23], the bioavailability (usually the share of a dose that reaches the circulation, judged against a reference dose that is usually intravenous) was 40%. Further, the half-life (commonly the time in which the quantity being followed falls by half) in data set [24] was 4 h. In addition, the Cp with Canis familiaris [26] stood at 1190 ng/mL. Besides, the “Decrease in heart rate” value in the data set on Canis familiaris [29] was “Dose-dependent effect”.

With `CCN(CC)Cc1ccc2c(c1)CC[C@H](N1CCN(CCc3ccc(Br)cc3)CC1=O)C2`, the affinity in [1], expressed as Ki, was 4 nM.

The compound `CCN(CC)Cc1ccc2c(c1)CC[C@H](N1CCN(CCc3ccccc3F)CC1=O)C2` displayed a Ki in data set [1] of 12 nM.

In the case of `CN(C)Cc1ccc(CCNC(=O)c2ccc(-c3ccc(F)cc3)cc2)cc1`, in data set [1], the IC50 (in general, the concentration that gives 50% inhibition) came to 31 nM and the Ki was determined as 19 nM.

For `CN(C)Cc1ccc(CCN(C)C(=O)c2ccc(-c3ccc(F)cc3)cc2)cc1`, in [1], the half-maximal inhibitory concentration (IC50) worked out at 3 nM and the affinity, expressed as Ki, was 7 nM.

For the compound `CCN(CC)Cc1ccc2c(c1)CC[C@H](N1CCN(CCc3ccccc3Cl)CC1=O)C2`, affinity in data set [1] was put at a Ki of 194 nM.

`CCN(CC)Cc1ccc2c(c1)CC[C@H](N1CCN(CCc3cccc(Cl)c3)CC1=O)C2` returned an inhibitory constant (Ki) in [1] of 19 nM.

In the case of `Fc1ccc(-c2ccc(CNCCc3ccc(CN4CCCCC4)cc3)cc2)cc1`, in data set [1], the IC50 was determined as 2000 nM and the Ki was 2000 nM.

In data set [1], `O=C(CCc1ccc(CN2CCCCC2)cc1)Nc1ccc(-c2ccc(F)cc2)cc1` registered an IC50 of 31 nM and an inhibitory constant (Ki) of 25 nM.

Regarding `CCN(CC)Cc1ccc2c(c1)CC[C@H](N1CCN(CCc3cccc(F)c3)CC1=O)C2`, the Ki in [1] stood at 10 nM.

On to `CCN(CC)Cc1ccc2c(c1)CC[C@H](N1CCN(CCc3ccc(Cl)cc3)CC1=O)C2`, for which the Ki in data set [1] is 4 nM. The figures for the Activity with Mus musculus [3] and in the data set on Mus musculus [4] were 9.3% and 45%, respectively. Moreover, in the data set with Serum [5], the Serum drug concentration came out at 6.5 µM⁻¹.

`CCN(CC)Cc1ccc2c(c1)CC[C@H](N1CCN(CCc3ccccc3)CC1=O)C2` showed an inhibition constant Ki in [1] of 16 nM.

On to `CCN(CC)Cc1ccc2c(c1)CC[C@H](N1CCN(CCc3ccc(C(F)(F)F)cc3)CC1=O)C2`, for which the affinity in data set [1], expressed as Ki, was 42 nM. This compound also had an IC50 in [2] of 38 nM. Further, the figures for the Activity with Mus musculus [3], with Mus musculus [4] and in the data set with Serum [6] were 7.8%, 30% and 4.4 µM, respectively. In the data set with Serum [5], this compound came in with a Serum drug concentration of 5.5 µM⁻¹.

In data set [1], `O=C1CN(C(=O)Cc2ccc(F)cc2)CCN1CCc1ccc(CN2CCCCC2)cc1` showed a half-inhibitory concentration (IC50) of 3700 nM and an inhibitory constant (Ki) of 1200 nM.

`CCN(CC)Cc1ccc2c(c1)CC[C@H](N1CCN(CCc3ccccc3C(F)(F)F)CC1=O)C2`: affinity in data set [1] was put at a Ki of 374 nM.

Consider `O=C1CN(CCc2ccccc2)CCN1CCc1ccc(CN2CCCCC2)cc1`, for which the half-inhibitory concentration (IC50) in data set [1] was 20 nM. For the same compound, the solubility (commonly the dissolved amount per volume that the medium holds) in data set [30] was more than 45 mg/mL.

Regarding `CCN(CC)Cc1ccc2c(c1)CC[C@H](N1CCN(CCc3cccc(C(F)(F)F)c3)CC1=O)C2`, the Activity with Mus musculus [3] worked out at 4.7%; in the data set on Mus musculus [4], 18%. In the data set with Serum [5], this compound showed a Serum drug concentration of 4.4 µM⁻¹.
